According to ChEMBL document CHEMBL1152329, “The marine sponge Diacarnus bismarckensis as a source of peroxiterpene inhibitors of Trypanosoma brucei, the causative agent of sleeping sickness” (J Nat Prod, 2009):
Values after ≈ are worked out from the molar mass of the structure shown.

What was measured:
Type in all cases: functional, organism-based
[1] = test system: Trypanosoma brucei brucei; experiment: Antitrypanosomal activity against Trypanosoma brucei brucei 221 after 48 hrs; conditions: Trypanosoma brucei, 221, 48 h
How it was run: (§1)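 T. brucei brucei strain 221 cultured in complete HMI-9 with 10% FBS, 10% Serum Plus and penicillin/streptomycin; seeded at 1×10^5 per mL and exposed to test samples delivered in 10% DMSO for 48 h at 37 °C, 5% CO2. Vehicle wells served as 0% inhibition and 1 mM thimerosal stock as 100%. Viability read as ATP bioluminescence after CellTiter-Glo lysis.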

[2] = test system: Trypanosoma brucei rhodesiense; experiment: Antitrypanosomal activity against Trypanosoma brucei rhodesiense STIB 900
[3] = test system: Trypanosoma brucei rhodesiense; experiment: Antitrypanosomal activity against Trypanosoma brucei rhodesiense trypomastigotes after 72 hrs
Trypanosoma brucei = experiment: Antitrypanosomal activity against Trypanosoma brucei; how it was run: as §1

Row | Structure (SMILES) | IC50 [1] | other results
1 | C=C1CCCC(C)(C)C1CC[C@]1(C)CC[C@@H]([C@@H](C)C(=O)OC)OO1 (stereo partly specified) | 2 µg/mL (≈ 5.91 µM) | 
2 | CC(C)(N)CNC(=O)CC1CC[C@]2(CC1)OC[C@]1(O2)C2CC3CC(C2)CC1C3 (stereo partly specified) |  | IC50 [2]: 0.9 µg/mL (≈ 2.3 µM)
3 | COC(=O)[C@H](C)[C@H]1CC[C@@](C)(CC/C=C(\C)CCC(=O)C(C)(C)CCCC(C)=O)OO1 | 5 µg/mL (≈ 11.4 µM) | 
4 | C=C1CCC[C@@H]2[C@@](C)(CC[C@]3(C)CC[C@H]([C@@H](C)C(=O)OC)OO3)[C@H](C)CC[C@@]12C | 2 µg/mL (≈ 4.92 µM) | 
5 | C=C1CCC[C@@H]2[C@@](C)(CC[C@]3(C)CC[C@H]([C@@H](C)C(=O)O)OO3)[C@H](C)CC[C@@]12C | 1 µg/mL (≈ 2.55 µM) | 
6 | CC1=C(CC/C(C)=C/CC[C@]2(C)CC[C@H]([C@@H](C)C(=O)O)OO2)C(C)(C)CCC1 | 0.9 µg/mL (≈ 2.29 µM) | 
7 | COC(=O)[C@H](C)[C@@H]1CC[C@@](C)(CC/C=C(\C)CCC(=O)C(C)(C)CCCC(C)=O)OO1 | 3 µg/mL (≈ 6.84 µM) | 
8 | COC(=O)[C@H](C)[C@H](O)CC[C@](C)(O)CCCC(C)CCC(=O)C(C)(C)CCCC(C)=O (stereo partly specified) | > 25 µg/mL | 
9 | CC(=O)CCCC(C)(C)C(=O)CC/C(C)=C/CC[C@]1(C)CC[C@H]([C@@H](C)C(=O)O)OO1 [(+)-MUQUBILONE B] | 2 µg/mL (≈ 4.71 µM) | 
10 | C[C@@H]1CC[C@H]2[C@@H](C)C(=O)O[C@@H]3O[C@@]4(C)CC[C@@H]1[C@]32OO4 [ARTEMISININ] |  | IC50 [3]: 6 µg/mL (≈ 21.3 µM); IC50 [2]: 25 µg/mL (≈ 88.5 µM)
11 | ClCCl [METHYLENE CHLORIDE] |  | IC50 (Trypanosoma brucei): 0.3 µg/mL
12 | CC(C)(N)CNC(=O)C[C@H]1CC[C@]2(CC1)OO[C@]1(O2)C2CC3CC(C2)CC1C3 [OZ277] |  | IC50 [2]: 0.6 µg/mL (≈ 1.53 µM)
13 | N=C(N)c1ccc(OCCCCCOc2ccc(C(=N)N)cc2)cc1 [PENTAMIDINE] |  | IC50 [3]: 0.4 µg/mL (≈ 1.17 µM)
14 | C=C1CCC[C@@H]2[C@@H](CC[C@@]3(C)CC[C@H]([C@H](C)C(=O)O)OO3)[C@H](C)CC[C@@]12C [SIGMOSCEPTRELLIN B] | 0.2 µg/mL (≈ 0.528 µM) | IC50 (Trypanosoma brucei): 0.2 µg/mL (≈ 0.528 µM)
